Results as given in ChEMBL document CHEMBL1154651, “Lead optimization of COX-2 inhibitor nimesulide analogs to overcome aromatase inhibitor resistance in breast cancer cells” (Bioorg Med Chem Lett, 2009).

experiment: Cytotoxicity against human LTEDaro cells after 72 hrs by MTT assay; format: functional, cell-based
In short: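 LTEDaro cells (long-term estrogen-deprived MCF-7aro) seeded in custom medium for 24 h, then exposed to a range of concentrations in DMSO (final ≤0.1%) for 72 h, with vehicle-matched DMSO controls. Medium then replaced with 0.5 mg/ml MTT for 2 h at 37°C in CO2 incubator; formazan dissolved in DMSO and read at 570 nm; triplicates.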

SMILES	IC50 [µM]
Cc1ccccc1COc1cc(NC(=O)c2ccccc2)ccc1N(C)S(C)(=O)=O	176
Cc1cc(C)c(COc2cc(NC(=O)Cc3ccccn3)ccc2N(C)S(C)(=O)=O)c(C)c1	51.3
CN(c1ccc(NC(=O)C2CCCCC2)cc1OCc1cc(Cl)ccc1Cl)S(C)(=O)=O	1
CC(C)c1ccc(COc2cc(NC(=O)Cc3ccncc3)ccc2N(C)S(C)(=O)=O)cc1	11.5
CN(c1ccc(NC(=O)c2ccccc2)cc1OCc1cc(Cl)ccc1Cl)S(C)(=O)=O	2.15
Cc1ccccc1COc1cc(NC(=O)Cc2ccncc2)ccc1N(C)S(C)(=O)=O	11.8
Cc1ccccc1COc1cc(NC(=O)Cc2cccnc2)ccc1N(C)S(C)(=O)=O	71.5
Cc1cc(C)c(COc2cc(NC(=O)c3ccccc3)ccc2N(C)S(C)(=O)=O)c(C)c1	10.3
Cc1cccc(C)c1COc1cc(NC(=O)C2CCCCC2)ccc1N(C)S(C)(=O)=O	39.4
Cc1cccc(C)c1COc1cc(NC(=O)c2ccccc2)ccc1N(C)S(C)(=O)=O	16.2
Cc1ccc(C)c(COc2cc(NC(=O)Cc3ccncc3)ccc2N(C)S(C)(=O)=O)c1	2.37
Cc1ccc(C)c(COc2cc(NC(=O)Cc3cccnc3)ccc2N(C)S(C)(=O)=O)c1	1.69
Cc1ccc(C)c(COc2cc(NC(=O)Cc3ccccn3)ccc2N(C)S(C)(=O)=O)c1	174
CC(C)c1ccc(COc2cc(NC(=O)Cc3ccccn3)ccc2N(C)S(C)(=O)=O)cc1	11.4
Cc1cccc(COc2cc(NC(=O)Cc3ccncc3)ccc2N(C)S(C)(=O)=O)c1	16.1
CC(C)c1ccc(COc2cc(NC(=O)Cc3cccnc3)ccc2N(C)S(C)(=O)=O)cc1	8.26
CN(c1ccc(NC(=O)Cc2cccnc2)cc1OCc1cc(Cl)ccc1Cl)S(C)(=O)=O	14.1
CN(c1ccc(NC(=O)Cc2ccccn2)cc1OCc1cc(Cl)ccc1Cl)S(C)(=O)=O	23.6
CCCCCCOc1cc(NC(=O)C2CCCCC2)ccc1N(C)S(C)(=O)=O	6.98
Cc1cccc(COc2cc(NC(=O)c3ccccc3)ccc2N(C)S(C)(=O)=O)c1	16.1

SMILES	IC50 [µM]
Cc1ccc(C)c(COc2cc(NC(=O)c3ccccc3)ccc2N(C)S(C)(=O)=O)c1	4.68
Cc1cccc(C)c1COc1cc(NC(=O)Cc2ccncc2)ccc1N(C)S(C)(=O)=O	19.9
Cc1cccc(C)c1COc1cc(NC(=O)Cc2cccnc2)ccc1N(C)S(C)(=O)=O	22.5
CCCCCCOc1cc(NC(=O)c2ccccc2)ccc1N(C)S(C)(=O)=O	12
CCCCCCOc1cc(NC(=O)Cc2ccccn2)ccc1N(C)S(C)(=O)=O	7.68
Cc1cccc(COc2cc(NC(=O)Cc3cccnc3)ccc2N(C)S(C)(=O)=O)c1	93.6
CCCCCCOc1cc(NC(=O)Cc2cccnc2)ccc1N(C)S(C)(=O)=O	12.1
Cc1ccccc1COc1cc(NC(=O)Cc2ccccn2)ccc1N(C)S(C)(=O)=O	93.9
Cc1cccc(COc2cc(NC(=O)C3CCCCC3)ccc2N(C)S(C)(=O)=O)c1	44.2
Cc1cc(C)c(COc2cc(NC(=O)Cc3ccncc3)ccc2N(C)S(C)(=O)=O)c(C)c1	13.2
CC(C)c1ccc(COc2cc(NC(=O)C3CCCCC3)ccc2N(C)S(C)(=O)=O)cc1	16.1
CN(c1ccc(NC(=O)Cc2ccncc2)cc1OCc1cc(Cl)ccc1Cl)S(C)(=O)=O	7.64
CCCCCCOc1cc(NC(=O)Cc2ccncc2)ccc1N(C)S(C)(=O)=O	9.56
CC(C)c1ccc(COc2cc(NC(=O)c3ccccc3)ccc2N(C)S(C)(=O)=O)cc1	7.93
Cc1cc(C)c(COc2cc(NC(=O)C3CCCCC3)ccc2N(C)S(C)(=O)=O)c(C)c1	18.5
Cc1cc(C)c(COc2cc(NC(=O)Cc3cccnc3)ccc2N(C)S(C)(=O)=O)c(C)c1	10.4
Cc1ccccc1COc1cc(NC(=O)C2CCCCC2)ccc1N(C)S(C)(=O)=O	28.5
Cc1cccc(COc2cc(NC(=O)Cc3ccccn3)ccc2N(C)S(C)(=O)=O)c1	14.9
Cc1cccc(C)c1COc1cc(NC(=O)Cc2ccccn2)ccc1N(C)S(C)(=O)=O	41.4
CS(=O)(=O)Nc1ccc([N+](=O)[O-])cc1Oc1ccccc1 [NIMESULIDE]	173
